Screens (PubChem BioAssay)
bIAP inhibitor: bovine intestinal alkaline phosphatase inhibitors, primary screen, selectivity assay for TNAP inhibitor project, biochemical, bovine IAP, CDP-star luminescence; purified bovine IAP, 30 min; 190,000 tested, under 10 active; inhibition, % at 20 µM; alkaline phosphatase, intestinal [Bos taurus];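 active means over 50% inhibition of intestinal alkaline phosphatase at 20 µM in the single-dose screen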
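Assay system – bovine IAP enzyme · Quantity – bovine IAP at 1/65,000,000 final dilution · Detection – CDP-star luminescence signal · Times – 30 min reaction at room temperature · Also added – CDP-star substrate at 30 µM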
mIAP block: inhibitors of mouse IAP, primary screen, biochemical, luminescence, uHTS; intestinal alkaline phosphatase [Mus musculus]; purified mouse IAP, CDP-Star luminescence, 30 min; inhibition, % at 10 µM; 0.2% of 330,000 active; AID 2806, 2010;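 active means inhibition of at least 40% at 10 µM in the primary screen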
bIAP act: bovine intestinal alkaline phosphatase activators, primary screen, biochemical, bovine IAP, CDP-star luminescence; 0.17% of 200,000 active; alkaline phosphatase, intestinal [Bos taurus]; activation factor at 20 µM; AID 1016, 2008; purified bovine IAP, 30 min; hits give high values; fold of DMSO-control signal, blank-subtracted;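 active means activation factor of 2 or more at 20 µM, a signal rise over negative controls twice the positive control's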
hIAP act: human IAP activators, primary screen, biochemical, luminescence, uHTS | Intestinal-type alkaline phosphatase (Homo sapiens), P09923 | purified human IAP, CDP-Star luminescence, 30 min; hits give high values; 1 = vehicle-only enzyme, 0 = enzyme-free background | activation factor at 10 µM | 0.16% of 330,000 active | AID 2524, 2010;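 active means activation factor of the enzyme at least 2-fold when tested at 20 µM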
Target sequence (P09923 whole entry, looked up): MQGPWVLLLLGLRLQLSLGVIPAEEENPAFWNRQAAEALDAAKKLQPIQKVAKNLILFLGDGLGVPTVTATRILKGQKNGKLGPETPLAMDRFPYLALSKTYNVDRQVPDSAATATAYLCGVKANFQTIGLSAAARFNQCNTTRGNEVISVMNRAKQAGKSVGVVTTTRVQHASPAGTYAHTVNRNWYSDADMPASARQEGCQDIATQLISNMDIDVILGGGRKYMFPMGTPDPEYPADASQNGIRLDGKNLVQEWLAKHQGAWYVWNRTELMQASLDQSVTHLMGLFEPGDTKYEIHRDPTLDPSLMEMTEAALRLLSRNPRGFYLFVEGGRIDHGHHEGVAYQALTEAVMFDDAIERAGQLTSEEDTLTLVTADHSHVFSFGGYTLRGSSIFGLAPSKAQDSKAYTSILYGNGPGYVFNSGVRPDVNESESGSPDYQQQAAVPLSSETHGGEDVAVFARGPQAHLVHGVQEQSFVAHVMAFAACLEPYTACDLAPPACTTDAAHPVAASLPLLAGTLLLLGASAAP
mIAP activ: activators of mouse IAP, primary screen, biochemical, luminescence, uHTS. intestinal alkaline phosphatase [Mus musculus]. 0.24% of 330,000 active. activation factor at 10 µM. muIAP, CDP-Star luminescence, 30 min; hits give high values; 1 = vehicle-only enzyme signal, 0 = enzyme-free wells;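 active means activation factor of at least 2 at 20 µM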
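Assay system: mouse IAP enzyme; reagent: chemiluminescent substrate CDP-Star; dosing: test compounds delivered from DMSO solution; schedule: 30 min at room temperature; measured by: luminescence from enzymatic CDP-Star hydrolysis; controls: DMSO-only wells and no-enzyme negative control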
hIAP block: human IAP inhibitors, primary screen, biochemical, luminescence, uHTS; 0.12% of 330,000 active; inhibition, % at 10 µM; Intestinal-type alkaline phosphatase (Homo sapiens), P09923; purified IAP, CDP-Star luminescence, 30 min;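 active means inhibition reaching a set limit with compound at 10 µM in the primary screen, cut at about 35% in these data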
Of the large screens only hits and unclear results are named; the others gave an inactive call. Only some compounds are listed: those with a hit (about 0.77% of all), similar ones and a draw of the others.

Cc1nc(/C=C/c2ccccc2)cc(/C=C/c2ccccc2)n1	none
COC(=O)/C=C1/C(=O)N/C(=N\c2nc(C)cc(C)n2)N1c1ccc(OC)cc1	none
CCOC(=O)c1ccc(NC(=O)NC2CCN(CC(=O)NCc3ccc4c(c3)OCO4)CC2)cc1	mIAP activ 2.27
Cc1cccc(NC(=O)c2ccc(S(=O)(=O)N3CCCCC3)cc2)n1	none (no result: bIAP inhibitor, bIAP act)
COc1ccc(-c2[nH]ncc2C2N=C(N)Nc3nc4ccccc4n32)cc1 (stereo not given)	bIAP act 2.2
Cn1c(CNc2ccc(Cl)cc2)nc2ccccc21	none
CC(CNC(=S)Nc1cc(F)cc(F)c1)CSc1ccc(Cl)cc1 (stereo not given)	mIAP activ 3.19
Cn1c2c(c(=O)n(C)c1=O)[C@@]1(C(=O)Nc3ccccc31)C(C#N)=C(N)O2	none
O=C(Nc1cccc(-c2cccc(F)c2)c1)C1CCN(Cc2ccc(CO)o2)CC1	mIAP activ 2.07 (no result: bIAP inhibitor, bIAP act)
COc1cccc(OCC(=O)NNC(=O)c2cccs2)c1	mIAP block 40.6
CSc1ccccc1OCc1cc(C(=O)N2CCC(c3ccncc3)CC2)no1	none (no result: bIAP inhibitor, bIAP act)
CNC(=S)NNC(=O)c1cccn(Cc2ccc(Cl)c(Cl)c2)c1=O	none
Cc1ccc(SCC(=O)Nc2ccc(N3CCN(C)CC3)c(F)c2)c(C)c1	mIAP block 42.3
O=S(=O)(c1ccc(Oc2ccc(S(=O)(=O)N3CCOCC3)cc2)cc1)N1CCOCC1	none
Cc1cc(C)c(NC(=O)COC(=O)C2=COCCO2)c(Cl)c1	none (no result: bIAP inhibitor, bIAP act)
CC(/C=N/NC(=O)Cn1cnc2ccccc21)=C\c1ccccc1	none
S=C(Nc1ccc(Oc2ccc(NC(=S)NC3CCCCC3)cc2)cc1)NC1CCCCC1	mIAP activ 2.42
CCCCCCCCC(=O)NC(NC(=S)N1CCOCC1)C(Cl)(Cl)Cl (stereo not given)	mIAP activ 3.36
N#C/C(=C/c1ccc(N2CCCCC2)o1)C(=O)Nc1ccc(Cl)cc1	hIAP block 38
Cc1ccccc1NC(=O)NCC1CCN(c2ccc(S(=O)(=O)N3CCOCC3)cc2)CC1	none (no result: bIAP inhibitor, bIAP act)
COC(=O)c1ccc(NC(=O)Nc2ccc(F)c(Cl)c2)cc1	mIAP activ 2.3
CCn1cc(NC(=O)Nc2ccccc2C(=O)OC)c(C(N)=O)n1	none
O=C(/C=C/c1ccco1)N(c1ccccn1)c1ccccn1	mIAP block 45.1
Cc1ccc(N2C(=O)CSCC2=O)cc1	none
O=C(CN(CC1CCCO1)C(=O)CNS(=O)(=O)c1ccc(F)cc1)NCCc1ccccc1 (stereo not given)	none (no result: bIAP inhibitor, bIAP act)
COc1ccccc1Nc1nc(-c2cccs2)cs1	mIAP block 42.6
CCCN1C2CCCC1CC(NC(=S)Nc1cccc(C)c1C)C2 (stereo not given)	none (no result: bIAP inhibitor, bIAP act)
CCCCn1c(SCc2c(C)noc2C)nc2cc(S(N)(=O)=O)ccc21	none
CCOC(=O)CN1NC2(CCCCC2)NC1=S	mIAP block 51
C[C@H](CO)N1C[C@H](C)[C@H](CN(C)Cc2ccccc2)Oc2ccc(NC(=O)Nc3ccc(F)cc3)cc2C1=O	mIAP activ 2.2 (no result: bIAP inhibitor, bIAP act)
COc1cc(/C=C2/SC(=Nc3ccc(O)cc3)NC2=O)cc(OC)c1O	none
O=C(Nc1cccnc1)c1cc(Br)c(Br)s1	none (no result: bIAP inhibitor, bIAP act)
Cc1noc(-c2ccccc2)c1NC(=O)Nc1ccc(Cl)cc1	mIAP activ 3.06 (no result: bIAP inhibitor, bIAP act)
Cc1cc(C(F)(F)F)n2nc(-c3cnn(C)c3C(F)(F)F)cc2n1	none
CCOc1ccc(NC(=O)[C@@H](NC(=O)c2ccccc2)[C@@H](C)CC)cc1	none
Cc1ccc(NC(=O)NCCSc2ccc(C)cc2)cc1	mIAP activ 2.5
S=c1[nH]nc(-c2ccccc2)n1/N=C/C=C/c1ccco1	mIAP block 53
C[C@H](CO)N1C[C@H](C)[C@@H](CN(C)C(=O)NC2CCCCC2)Oc2ccc(NC(=O)NC3CCCCC3)cc2C1=O	none (no result: bIAP inhibitor, bIAP act)
Cc1noc(C)c1C(=O)Nc1ccc(S(=O)(=O)N2CCC(C)CC2)cc1	mIAP block 50.6 (no result: bIAP inhibitor, bIAP act)
CCOc1ccc(C(=O)NCC2CCN(CC3CCCCC3)CC2)cc1	none (no result: bIAP inhibitor, bIAP act)
CCOc1cc(/C=C2\NC(=S)N(c3c(C)n(C)n(-c4ccccc4)c3=O)C2=O)ccc1O	mIAP block 42
C[C@H]1CN([C@@H](C)CO)C(=O)c2cc(NC(=O)NC3CCCCC3)ccc2O[C@H]1CN(C)C(=O)Nc1ccc(C(F)(F)F)cc1	mIAP activ 2.02 (no result: bIAP inhibitor, bIAP act)
CCc1cc(Cn2nc(-c3ccccc3)cc2C(=O)NCc2cccs2)on1	mIAP activ 3.58 (no result: bIAP inhibitor, bIAP act)
O=S1(=O)Nc2c(ccc3cccnc23)-c2ccccc21	none
FC(F)Sc1ccc(NC(=S)NC2CCCCC2)cc1	mIAP activ 2.23
O=c1oc2cc([N+](=O)[O-])ccc2nc1/C=C(\O)c1cccc(Br)c1	none (no result: bIAP inhibitor, bIAP act)
CC(=O)OCCCNc1cc(SCc2ccco2)c2nonc2c1[N+](=O)[O-]	mIAP block 49.9
Cn1cccc1C(=O)OCC(=O)Nc1ccc2[nH]c(=O)[nH]c2c1	none (no result: bIAP inhibitor, bIAP act)
CCOc1ccc(OCC)c(NC(=O)Nc2ccc3c(c2)N(C)C(=O)CS3)c1	mIAP activ 2.38
COCCOC(=O)C1=C(C)N(c2ccccc2)C(=O)NC1c1cccc([N+](=O)[O-])c1 (stereo not given)	none
Cc1noc(C)c1C(=O)Nc1ccc(S(=O)(=O)N2CCCCC2)cc1	none (no result: bIAP inhibitor, bIAP act)
CN(N)C(=S)Nc1ccc(F)cc1	none
Cc1ccc(-n2c(SCC(N)=O)nnc2-c2cccnc2)c(C)c1	mIAP activ 2.03
COc1cccc(-c2nn(-c3ccccc3)cc2C(=O)OCC(=O)Nc2ncc(Cl)cc2Cl)c1	bIAP act 2
CCc1cccc(NC(=O)C2CCN(S(=O)(=O)c3ccc4c(c3)CC(C)N4C(C)=O)CC2)c1 (stereo not given)	mIAP activ 2.2 (no result: bIAP inhibitor, bIAP act)
